PMI activator – activators of human phosphomannose isomerase. hit rate 0.005% among 190,000. AID 1214. activation factor at 20 µM. purified human PMI, coupled resazurin fluorescence, 20 min; stronger effect = higher value; 1 = vehicle control, 0 substrate-free wells. P34949;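 active = activation factor of 2 or more at 20 µM, relative to plate controls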
L major viab – Leishmania major promastigote growth inhibition; inhibition, % at 10 µM; hit rate 9% among 200,000; Leishmania major promastigotes, resazurin fluorescence viability; in the data active = inhibition above about 50%;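 also: promastigotes grown with compound for 44 hours at 28 °C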
Calpain2 inh – calpain II (pig) inhibition; purified calpain II, fluorogenic peptide substrate, 30 min; inhibition, % at 16 µM; hit rate 0.37% among 220,000;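 active = inhibition above about 50%, limit read from the data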
Rad51 HR inh – blocks human Rad51 in homologous recombination; inhibition, % at 10 µM; Q06609; hit rate 0.085% among 200,000; AID 1385; hRad51 DNA strand exchange, fluorescence dequenching;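 active = inhibition above 40% at the single screening dose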
Target sequence (Q06609 whole entry, looked up): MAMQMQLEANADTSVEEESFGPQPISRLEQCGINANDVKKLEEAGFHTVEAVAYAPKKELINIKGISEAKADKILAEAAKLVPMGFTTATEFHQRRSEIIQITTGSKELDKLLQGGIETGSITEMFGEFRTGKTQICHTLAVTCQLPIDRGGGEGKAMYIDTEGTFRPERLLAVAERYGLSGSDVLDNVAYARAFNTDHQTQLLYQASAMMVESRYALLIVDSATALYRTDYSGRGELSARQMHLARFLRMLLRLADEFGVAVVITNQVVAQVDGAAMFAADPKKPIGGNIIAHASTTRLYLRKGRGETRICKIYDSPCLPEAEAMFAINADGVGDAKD
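Test system – preformed human Rad51 ssDNA filaments · Reagent – Donor/quencher-labelled 47-bp dsDNA substrate · Incubation – 37 °C 15-min filament assembly, 30-min compound preincubation, 15-min exchange · Signal – FRET fluorescence dequenching, excitation 485 nm, emission 520 nm · Read-out – percent inhibition from fluorescence, normalised to plate control and blank means · Benchmarks – plate control and blank wells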
PMI act hi M6P – activators of human phosphomannose isomerase at near-saturating mannose 6-phosphate. P34949. coupled PMI enzyme assay, resazurin fluorescence, 20 min; stronger effect = higher value; 1 = untreated enzyme, 0 = substrate-free blank. activation factor at 20 µM. hit rate 0.34% among 190,000. AID 1216;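 active = activation factor of 2 or more at 20 µM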
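Material: human phosphomannose isomerase with PGI, G6PDH, diaphorase coupling enzymes; amount: PMI at 15 ng/mL final; also added: Mannose-6-phosphate 1.0 mM (near-saturating) plus 0.22 mM NADP+; incubation: enzyme reaction with compound 20 min at room temperature; signal: resorufin fluorescence (Ex 544/Em 590 nm) from resazurin via diaphorase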
WT yeast gro inh – growth inhibition of WT yeast, mitochondrial fusion screen. mitochondrial fusion phenotypic screen, WT strain. inhibition, % at 10 µM. hit rate 2.1% among 190,000. AID 1362; in the data active = inhibition above about 58%; tested in S. cerevisiae
Large screens that a line does not name were inactive. Sampled rows, rich in hits. Any-hit rate of the full collection: about 9.8%.

Cc1cc(Cl)cc(Br)c1OCCCNCC(C)O (stereo not drawn)	none
COc1ccccc1-c1nc(COc2ccc(Cl)cc2Cl)no1	none (no result: PMI activator, L major viab, PMI act hi M6P, WT yeast gro inh)
CCOc1ccc(/C=N/OCC(=O)NC(c2ccccc2)c2ccccc2)cc1	L major viab 77
O=C(Nc1cccc(C(F)(F)F)c1)c1cc2c(=O)c3ccccc3oc2nc1C(F)(F)F	L major viab 62.5
Cc1ccc(-n2nnnc2SCC(=O)N2CCc3ccccc3C2)c(C)c1	WT yeast gro inh 61
CCC1CCCCN1Cc1nc2c(c(=O)n(C)c(=O)n2C)n1CCC(C)C (stereo not drawn)	none (no result: Calpain2 inh, WT yeast gro inh)
Clc1ccc(-n2nnnc2-c2cnc(-c3ccncc3)nc2-c2cccs2)cc1	none
CC(NC(=O)c1cc(S(=O)(=O)N(C)C)ccc1N1CCCC1)C1CC2CCC1C2 (stereo not drawn)	none
CCc1ccc(N2CC(C(=O)Nc3cc(C)on3)CC2=O)cc1 (stereo not drawn)	none
CCC(C)N(C)Cc1cccc(C2(O)CCN(S(=O)(=O)c3ccc(F)c(C)c3)CC2)c1 (stereo not drawn)	L major viab 99 (no result: Rad51 HR inh)
Cc1ccccc1/C=N/Nc1ccnc2cc(Cl)ccc12	L major viab 98
Cn1cc(/C=N/Nc2ccccc2)c2ccccc21	L major viab 63.2, PMI act hi M6P 2.5
Cc1ccc(NC(=O)N2CCCC(C(=O)O)C2)cc1 (stereo not drawn)	none (no result: PMI activator, L major viab, Rad51 HR inh, PMI act hi M6P, WT yeast gro inh)
O=C(c1nc2ccc(Cl)cn2c1CNCC[C@@H]1C[C@@H]2C=C[C@H]1C2)N1CCCCCCC1	L major viab 70
CCOc1ccc(N2C(=O)CC(Sc3nnnn3-c3ccccc3)C2=O)cc1 (stereo not drawn)	WT yeast gro inh 59
Fc1ccccc1COc1ccc(Br)cc1CNCc1ccncc1	L major viab 100, Calpain2 inh 57
COc1ccc([N+](=O)[O-])cc1N(CC(=O)N(C)C)S(C)(=O)=O	none (no result: Rad51 HR inh)
Brc1ccc(OCCCCCN2CCOCC2)cc1	L major viab 98
COc1ccc(C[C@H]2c3cc(O)c(OC)cc3CC[N+]2(C)[O-])cc1O (stereo partly drawn)	none (no result: PMI activator, L major viab, PMI act hi M6P, WT yeast gro inh)
N=c1n(CCN2CCOCC2)c2ccccc2n1Cc1ccccc1Br	L major viab 95
Cc1cccc(N/C=C/C(=C(C#N)C#N)N(C)C)c1	Calpain2 inh 60
COc1ccc(OC)c(NC(=O)c2cc(S(=O)(=O)NCc3ccco3)ccc2F)c1	none
OCCC1CN(Cc2cccnc2)CCN1CCc1ccccc1 (stereo not drawn)	none (no result: Rad51 HR inh)
O=C(O)c1ccc(/C=N/NC(=O)c2cc(-c3ccc4c5c(cccc35)CC4)n[nH]2)cc1	none
C/C(=N/N=C1\SCC(=O)N1c1ccccc1)c1ccc(C)cc1	none (no result: PMI activator, L major viab, PMI act hi M6P, WT yeast gro inh)
Oc1ccc(/C=N/Nc2ccc3ccccc3c2)c(O)c1	L major viab 85.1
O=c1c2cc(N3CCOCC3)ccc2[nH]c(=S)n1Cc1ccc(Cl)cc1	none
O=C(Oc1c(-c2ccccc2Cl)oc2ccccc2c1=O)c1ccc(Cl)cc1	L major viab 55
Cc1cc(Cl)c(OCCCNCc2ccccc2)c(Br)c1	L major viab 84
Cc1cccc(CSCCNC(=O)c2ccc(N(C)S(=O)(=O)c3ccccc3)cc2)c1	none
O=S1(=O)N=C(N/N=C/C=C/c2ccccc2)c2ccccc21	none (no result: Rad51 HR inh)
Cn1c(SCc2ccccc2)nnc1-c1ccc2nonc2c1	none (no result: PMI activator, L major viab, Rad51 HR inh, PMI act hi M6P, WT yeast gro inh)
COc1ccc2c(C)cc(SCC(=O)N(C)C3CCS(=O)(=O)C3)nc2c1 (stereo not drawn)	none
CC(C)Oc1ccc(/C=N/NC(=O)c2ccc(N(Cc3ccccc3)S(C)(=O)=O)cc2)cc1	none (no result: Rad51 HR inh)
Cc1nn(-c2ccccc2)nc1-c1nnc(-c2ccc(C(F)(F)F)cc2)o1	none (no result: PMI activator, L major viab, PMI act hi M6P, WT yeast gro inh)
Cc1cc(C)nc(NC(=O)c2cc([N+](=O)[O-])cc([N+](=O)[O-])c2)n1	L major viab 59
CN(C)C(=O)c1ccc(-n2cccn2)nc1	none
C=CCn1c(SCc2csc(C)n2)nc2sc3c(c2c1=O)CCCCC3	none
O=C(Nc1ccc(F)cc1F)Nc1ccc(F)cc1F	none
COc1ccc(C2=C(N)c3ccccc3C2=O)cc1	none
O=C(Nc1nc2ccccc2[nH]1)C12CC3CC(CC(C3)C1)C2	L major viab 90
CSc1cccc(CN2CCC(CO)(Cc3ccccc3)CC2)c1	L major viab 88
CC(C)c1ccc(OCC(=O)NC2=NCCS2)cc1	none
COc1ccc(-c2nc(-c3ccccc3)c(-c3cc([N+](=O)[O-])ccc3C)[nH]2)cc1OC	L major viab 65
COc1cccc(CSc2nc3ccccc3[nH]2)c1	none
Cc1csc2ncnc(N3CCN(C(=O)Nc4ccc(OC(F)(F)F)cc4)CC3)c12	Calpain2 inh 57 (no result: PMI activator, L major viab, PMI act hi M6P, WT yeast gro inh)
Clc1ncc(Cn2cccn2)s1	none
COc1cc(/C=N\Nc2nc3ccccc3[nH]2)cc(OC)c1OC	L major viab 57
CCc1ccc(OCC(=O)NCCN(C)C)c(Br)c1	L major viab 96
C/C=C/c1ccc(OCc2cc(=O)n3cc(C)ccc3n2)c(OC)c1	none (no result: PMI activator, L major viab, Rad51 HR inh, PMI act hi M6P, WT yeast gro inh)
CC(C)CCC(CC(C)O)C(=O)NNC(=S)Nc1ccccc1 (stereo not drawn)	none (no result: PMI activator, L major viab, Rad51 HR inh, PMI act hi M6P, WT yeast gro inh)
O=C(c1ccccc1)N1N=C(c2ccccc2)CC1c1ccccc1O (stereo not drawn)	WT yeast gro inh 67
COc1ccc(OC)c(-c2csc(NC(=O)Cn3[nH]c(=O)c4ccccc4c3=O)n2)c1	none
CCCc1cc(-c2n[nH]c(=S)n2CC)cs1	none
O=C1Nc2ccc(Br)cc2C1(O)Cc1ccccn1 (stereo not drawn)	none
Cc1cc2c(C)ccc(C)c2nc1SCC(=O)c1cccs1	Calpain2 inh 51
Cc1ccc(-c2[nH]c(-c3ccc(C(=O)O)cc3)nc2-c2ccccc2)cc1	none (no result: Rad51 HR inh)
O=C(NCc1ccc2c(c1)OCO2)c1ccc(CN2CCc3ccccc3C2)cc1	none
Cc1cc(C)nc(NC(=O)c2ccc(C)c([N+](=O)[O-])c2)n1	none
Cc1ccc2cc(C(c3nnnn3Cc3ccccc3)N3CCN(c4ccccc4)CC3)c(=O)[nH]c2c1 (stereo not drawn)	L major viab 93
CCCCC(=O)NC(=S)Nc1cccc(Cl)c1N1CCCCC1	none
CN(C)S(=O)(=O)c1cccc(NC(=O)COc2nc3ccccc3nc2N2CCOCC2)c1	L major viab 56
Cc1ccccc1NS(=O)(=O)c1cc(C(=O)N2CCc3ccccc3C2)ccc1C	L major viab 87.8, WT yeast gro inh 80.9 (no result: Rad51 HR inh)
CC1C/C(=N\NC(=S)NCc2ccccc2)CC(C)(C)C1 (stereo not drawn)	L major viab 99, WT yeast gro inh 64
CCCOP(=O)(OCCC)C(Nc1cccc(C(F)(F)F)c1)c1ccc(C)cc1 (stereo not drawn)	WT yeast gro inh 75

Compound activity from PubChem.
